According to ChEMBL document CHEMBL2150962, “Antimicrobial rubrolides from a South African species of Synoicum tunicate” (J Nat Prod, 2012):

What was measured:
Enterococcus faecalis = assay: Antimicrobial activity against gentamycin- and vancomycin-resistant Enterococcus faecalis ATCC 700802 at 100 ug/ml; assay type: functional; details: read-out: GI
Escherichia coli = assay: Antimicrobial activity against Escherichia coli O157:H7 at 100 ug/ml; assay type: functional; details: read-out: GI
[1] = system: Staphylococcus epidermidis; assay: Antimicrobial activity against Staphylococcus epidermidis ATCC 35984TCC BAA-1721; assay type: functional, organism-based
How it was run: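 Microtiter broth dilution; S. epidermidis ATCC 35984 grown in tryptic soy broth, inoculum 5 × 10⁵ cfu/mL, 16 h static incubation at 37 °C. Compound tested over 130 - 0.3 μg/mL. Technical duplicates, biological triplicate; percentage inhibition fitted by nonlinear regression to IC50.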

Staphylococcus aureus = assay: Antimicrobial activity against methicillin-resistant Staphylococcus aureus ATCC BAA-1720; assay type: functional, organism-based

SMILES	inhibition of growth at 100 µg/mL (Enterococcus faecalis) [%]	inhibition of growth at 100 µg/mL (Escherichia coli) [%]	IC50 [1] [µM]	IC50 (Staphylococcus aureus) [µM]
O=C1C=C(c2ccc(O)cc2)/C(=C/c2ccc(O)cc2)O1 [RUBROLIDE E]	89	16	21	105
COc1ccc(/C=C2\OC(=O)C=C2c2ccc(O)c(Br)c2)cc1	2	14	42	360
COc1ccc(/C=C2\OC(=O)C=C2c2ccc(O)cc2)cc1Br	43	22	98	256
O=C1C=C(c2ccc(O)c(Br)c2)/C(=C/c2ccc(O)cc2)O1	16	0	38	82
COc1ccc(/C=C2\OC(=O)C=C2c2ccc(O)cc2)cc1 [RUBROLIDE F]	47	15	79	1010
O=C1C=C(c2ccc(O)c(Br)c2)/C(=C/c2ccc(O)c(Br)c2)O1	2	25	28	89
